In one data set the test system is Liver microsomes. Put plainly: Intrinsic clearance in human liver microsomes. The format is ADME, Microsome. The essentials: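 Intrinsic clearance measured in human liver microsomes; expressed as ml/min/g liver.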
(In general: Liver microsomes are a subcellular fraction often used to study metabolism.)

Data set [1] in a line: Ratio of drug level in brain to blood in rat at 0.5 mg/kg, iv after 1 hr. The data set is classed as ADME, organism-based. The arrangement: dose 0.5 mg/kg, route intravenous. The essentials:
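Male rats given 0.5 mg/kg iv; brain and blood levels sampled 1 h after dosing and expressed as brain/blood partition.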

In the data set with Liver microsomes, `O=C(Nc1nc(-c2ccccn2)cs1)N1CCC2(CC1)CN(c1ccccc1)C(=O)O2` showed a CL of 0.6 mL/min/g. Also, the Kp (as a rule, tissue or fluid exposure divided by exposure in the circulation) at 1 h in data set [1] is under 0.1.
Turning to `O=C1OC2(CCN(c3nc4cc(Br)ccc4[nH]3)CC2)CN1c1ccccc1`, the CL in the data set with Liver microsomes is 2.5 mL/min/g.
`O=C1OC2(CCN(c3nc4cc(F)ccc4[nH]3)CC2)CN1c1ccccc1` had a CL in the data set with Liver microsomes of 7 mL/min/g.
In the data set with Liver microsomes, `O=C1OC2(CCN(c3nc4cc(-c5ccc(F)cc5)ccc4[nH]3)CC2)CN1c1ccccc1` gave a CL of 7 mL/min/g.
The molecule `O=C1OC2(CCN(c3nc4cc(OC(F)(F)F)ccc4[nH]3)CC2)CN1c1ccccc1` returned a CL in the data set with Liver microsomes of 0.5 mL/min/g. Besides, the Kp at 1 h in data set [1] amounted to 0.3.
In the data set with Liver microsomes, `O=C1O[C@]2(CC[C@H](c3nc4ccc(OC(F)(F)F)cc4[nH]3)CC2)CN1c1ccccc1` came in with a CL of 0.5 mL/min/g. Also, the Kp at 1 h in data set [1] came out at 0.6.
Take `O=C1O[C@]2(CC[C@H](c3nc4cc(OC(F)(F)F)ccc4[nH]3)CC2)CN1c1ccccc1F`: the CL in the data set on Liver microsomes amounted to 0.5 mL/min/g. Besides, the Kp at 1 h in data set [1] came to 0.8.
In turn, `O=C1O[C@]2(CC[C@H](c3nc4cc(OC(F)(F)F)ccc4[nH]3)CC2)CN1c1ccc(F)cc1` had a CL in the data set on Liver microsomes of 0.5 mL/min/g.
`Cc1ccccc1N1C[C@]2(CC[C@@H](c3nc4ccc(OC(F)(F)F)cc4[nH]3)CC2)OC1=O` gave a CL in the data set with Liver microsomes of 0.5 mL/min/g.
Still for that read-out and setting: the result for `O=C1O[C@]2(CC[C@H](c3nc4ccc(OC(F)(F)F)cc4[nH]3)CC2)CN1c1ccccc1Cl` reads 0.5 mL/min/g.
`O=C1O[C@]2(CC[C@H](c3nc4cc(OC(F)(F)F)ccc4[nH]3)CC2)CN1c1ccccn1` displayed a CL in the data set on Liver microsomes of 0.5 mL/min/g. In data set [1], the Kp at 1 h came to 0.5.
Regarding `Cc1cccc(N2C[C@]3(CC[C@@H](c4nc5ccc(OC(F)(F)F)cc5[nH]4)CC3)OC2=O)n1`, the CL in the data set with Liver microsomes stood at 0.6 mL/min/g.
For the molecule `Cc1ncccc1N1C[C@]2(CC[C@@H](c3nc4ccc(OC(F)(F)F)cc4[nH]3)CC2)OC1=O`, the CL in the data set on Liver microsomes amounted to 0.6 mL/min/g.
Molecule `O=C1O[C@]2(CC[C@H](c3nc4ccc(OC(F)(F)F)cc4[nH]3)CC2)CN1c1cccc(F)n1` returned a CL with Liver microsomes of 0.5 mL/min/g.
For the molecule `O=C1O[C@]2(CC[C@H](c3nc4cc(OC(F)(F)F)ccc4[nH]3)CC2)CN1c1cccnc1`, the CL in the data set on Liver microsomes was determined as 0.5 mL/min/g.
For the molecule `O=C1O[C@]2(CC[C@H](c3nc4cc(C(F)(F)F)ccc4[nH]3)CC2)CN1c1ccccc1`, the CL with Liver microsomes was 0.5 mL/min/g. The Kp at 1 h in data set [1] is 0.3.
Regarding `O=C1O[C@]2(CC[C@H](c3nc4cc(C(F)(F)F)ccc4[nH]3)CC2)CN1c1ccccn1`, the CL with Liver microsomes came out at 0.5 mL/min/g.
In the data set on Liver microsomes, `N#Cc1ccc2nc([C@H]3CC[C@]4(CC3)CN(c3ccccc3)C(=O)O4)[nH]c2c1` had a CL of 0.5 mL/min/g. The Kp at 1 h in data set [1] is under 0.03.
As to `N#Cc1ccc2[nH]c([C@H]3CC[C@]4(CC3)CN(c3ccc(F)cc3)C(=O)O4)nc2c1`, the CL in the data set on Liver microsomes was 0.5 mL/min/g.
In the case of `N#Cc1ccc2nc([C@H]3CC[C@]4(CC3)CN(c3ccccn3)C(=O)O4)[nH]c2c1`, the CL in the data set on Liver microsomes was 15 mL/min/g.
In turn, `O=C1OC2(CCN(c3nc4cc(C(F)(F)F)ccc4[nH]3)CC2)CN1c1ccccc1` yielded a CL with Liver microsomes of 0.5 mL/min/g. Further, the Kp at 1 h in data set [1] turned out to be 0.2.
In turn, `O=C1OC2(CCN(c3nc4ccccc4[nH]3)CC2)CN1c1ccccc1` displayed a CL in the data set on Liver microsomes of 9.8 mL/min/g.
